In one assay the test system is Leishmania donovani. Description: In vitro antiparasitic activity against Leishmania donovani was tested by sigmoidal regression analysis. It counts as functional. In outline: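 Mouse peritoneal macrophages (female CD1, starch-elicited, harvested 24 h) infected with L. donovani amastigotes (strain MHOM/ET/67/L82, hamster spleen) or T. cruzi Y-strain trypomastigotes (5:1, from MDCK overlay). Infected cells exposed to a 3-fold dilution series in quadruplicate for 5 days (L. donovani) or 3 days (T. cruzi). Giemsa-stained slides scored for % macrophages cleared of amastigotes versus untreated cultures. ED50 by sigmoidal regression.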

Assay [1] has as its target T1, Dihydrolipoyl dehydrogenase, mitochondrial (Sus scrofa) (UniProt P09623).
T1 sequence (whole entry): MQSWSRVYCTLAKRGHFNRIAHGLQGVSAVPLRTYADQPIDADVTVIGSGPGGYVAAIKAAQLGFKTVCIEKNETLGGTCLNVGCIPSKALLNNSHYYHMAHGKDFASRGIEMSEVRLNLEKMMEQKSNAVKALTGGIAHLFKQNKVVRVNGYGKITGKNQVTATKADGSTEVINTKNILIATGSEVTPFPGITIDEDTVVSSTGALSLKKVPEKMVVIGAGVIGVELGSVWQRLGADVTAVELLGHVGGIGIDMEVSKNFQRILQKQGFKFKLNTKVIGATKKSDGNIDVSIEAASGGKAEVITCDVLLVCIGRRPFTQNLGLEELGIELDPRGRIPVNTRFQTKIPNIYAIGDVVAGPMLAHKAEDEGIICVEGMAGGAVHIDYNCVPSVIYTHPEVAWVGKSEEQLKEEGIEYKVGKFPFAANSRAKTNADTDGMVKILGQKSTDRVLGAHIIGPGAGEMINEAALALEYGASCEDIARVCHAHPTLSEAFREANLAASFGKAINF
The assay can be described thus: The second order rate constant of the pig heart LipDH (lipoamide dehydrogenase) catalyzed NADH oxidation. In outline: (§1)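 Recombinant T. cruzi LipDH (E. coli, purified) or pig heart LipDH, 0.1–2.5 µg/mL. Buffer was 50 mM potassium phosphate, 1 mM EDTA, pH 7.0, with 100 µM NADH and naphthoquinone at 10 µM–1.2 mM; all assays carried equal DMSO. Run at 31 °C, started with enzyme, NADH decrease followed at 340 nm. Km and Vmax from Lineweaver–Burk plots. At least duplicate.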

The target in assay [2] is T1, Dihydrolipoyl dehydrogenase, mitochondrial (Sus scrofa). Description: Ratio of cytochrome c reduction and NADH oxidation by pig heart LipDH (lipoamide dehydrogenase) at 50 uM concentration, in cytochrome c assay. Summed up: (§2)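 T. cruzi or pig heart LipDH in 50 mM potassium phosphate pH 7.0 with 100 µM NADH, 50 µM cytochrome c and 50 µM naphthoquinone at 31 °C. Cytochrome c reduction read at 550 nm; NADH oxidation measured at 340 nm in the same conditions without cytochrome c. One-electron reduction % = cytochrome c rate ÷ (2 × NADH rate). At least duplicate.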

The test system of assay [3] is Trypanosoma cruzi. The assay can be described thus: Ratio of cytochrome c reduction and NADH oxidation by TcLipDH (Trypanosoma cruzi lipoamide dehydrogenase) at 50 uM concentration, in cytochrome c assay. Summed up:
as §2

Assay [4] deals with Dihydrolipoyl dehydrogenase (Trypanosoma cruzi). The assay can be described thus: The second order rate constant of the TcLipDH (Trypanosoma cruzi lipoamide dehydrogenase) catalyzed NADH oxidation.
Assay [5] concerns the target Trypanothione reductase (Trypanosoma cruzi) (UniProt P28593). The assay can be described thus: Rate of NADPH oxidation by TcTR in presence of 100 uM NQ was determined in comparison to intrinsic oxidase activity. In outline: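 Quinone reductase activity of recombinant TcTR measured as NADPH oxidation at 340 nm. Buffer was 20 mM Hepes, 1 mM EDTA, 0.15 M KCl, pH 7.25, with 250 µM NADPH at 25 °C. Rate with naphthoquinone (100 µM for line 8, 25 µM for line 9) divided by intrinsic oxidase rate of enzyme plus NADPH alone. Mean of at least two measurements.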

In assay [6] the test system is Trypanosoma cruzi. The assay can be described thus: The second order rate constant of the TcLipDH (Trypanosoma cruzi lipoamide dehydrogenase) catalyzed NADH oxidation. Summed up:
(§3)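 Recombinant TcLipDH expressed in E. coli, 0.1–2.5 µg/mL. 50 mM potassium phosphate, 1 mM EDTA, pH 7.0, 31 °C, with 100 µM NADH and naphthoquinone varied from 10 µM to 1.2 mM. DMSO was constant in all assays. NADH decrease followed at 340 nm. Km, Vmax and kcat came from Lineweaver-Burk plots, with kcat/Km derived. At least duplicate.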

Assay [7] relates to Trypanosoma cruzi. The assay can be described thus: Vmax is the maximum velocity of the TcLipDH (Trypanosoma cruzi lipoamide dehydrogenase) catalyzed NADH oxidation. Summed up:
as §3

The subject of assay [8] is Trypanosoma cruzi. Description: The Michaelis-Menten constant for NADH oxidation by TcLipDH (Trypanosoma cruzi lipoamide dehydrogenase).
Assay [9] has as its target Trypanothione reductase (Trypanosoma cruzi) (UniProt P28593). The assay can be described thus: The second order rate constant of the TcTR (Trypanosoma cruzi trypanothione reductase) catalyzed […]. Summed up:
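Recombinant TcTR (0.6 U) in 20 mM Hepes, 1 mM EDTA, 0.15 M KCl, pH 7.25 at 22 °C, with 200 µM NADPH and naphthoquinone at five concentrations (0–100 µM) in 1% DMSO. NADPH oxidation at 340 nm; intrinsic oxidase rate not subtracted. Km and Vmax from nonlinear Michaelis–Menten fit; kcat and kcat/Km calculated.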

The subject of assay [10] is Trypanosoma cruzi.
For assay [11], the target named is T1, Dihydrolipoyl dehydrogenase, mitochondrial (Sus scrofa). The assay can be described thus: Ratio of cytochrome c reduction and NADH oxidation by pig heart LipDH (pig heart lipoamide dehydrogenase) at 50 uM concentration, cytochrome c assay. In outline:
as §2

Assay [12] shares this target. Description: Second order rate constant of the pig heart LipDH (lipoamide dehydrogenase) catalyzed NADH oxidation. In outline: as §1
Assay [13] deals with Trypanosoma cruzi. The assay can be described thus: The second oder rate constant of the TcLipDH (Trypanosoma cruzi lipoamide dehydrogenase) catalyzed NADH oxidation. Summed up:
as §1

Assay [14] relates to Trypanosoma brucei. The assay can be described thus: In vitro antiparasitic activity against Trypanosoma brucei was tested by sigmoidal regression analysis at 30 uM; IA is inactive. It counts as functional, organism-based. Summed up:
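T. b. brucei S427 bloodstream trypomastigotes at 2 × 10⁵/mL in HMI-18 medium, in triplicate, with a 3-fold dilution series starting at 30 µM. Incubated 3 days at 37 °C in 5% CO₂. Pentamidine served as positive control. Viability read by tetrazolium colorimetric assay on day 3. ED50 by sigmoidal regression.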

Assay [15] has as its system Trypanosoma brucei. Description: In vitro antiparasitic activity against Trypanosoma brucei was tested by sigmoidal regression analysis.

Active and inactive are the calls of the source. The rule behind the calls is not given here. Bounds are passed on as bounds.

The results in this text go back to ChEMBL document CHEMBL1134791, “2- and 3-substituted 1,4-naphthoquinone derivatives as subversive substrates of trypanothione reductase and lipoamide dehydrogenase from Trypanosoma cruzi: synthesis and correlation between redox cycling activities and in vitro cytotoxicity” (J Med Chem, 2001).

Chain of Trypanothione reductase (Trypanosoma cruzi) (P28593 whole entry, looked up): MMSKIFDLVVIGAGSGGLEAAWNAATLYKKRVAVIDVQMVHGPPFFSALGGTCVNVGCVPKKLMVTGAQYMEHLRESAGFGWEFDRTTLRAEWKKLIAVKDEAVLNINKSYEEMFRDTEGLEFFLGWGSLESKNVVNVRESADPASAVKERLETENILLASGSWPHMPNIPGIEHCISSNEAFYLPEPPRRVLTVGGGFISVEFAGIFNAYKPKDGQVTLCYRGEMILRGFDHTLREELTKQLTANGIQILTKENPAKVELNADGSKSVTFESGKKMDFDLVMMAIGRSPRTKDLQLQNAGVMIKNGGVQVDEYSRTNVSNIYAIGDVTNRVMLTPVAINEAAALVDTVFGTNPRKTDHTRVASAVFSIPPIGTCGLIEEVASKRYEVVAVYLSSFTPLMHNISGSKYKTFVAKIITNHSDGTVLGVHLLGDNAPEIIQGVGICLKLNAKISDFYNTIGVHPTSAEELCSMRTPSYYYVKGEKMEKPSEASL

Turning to `CC1=C(CCC(=O)O)C(=O)c2c(O)cccc2C1=O`, the ED50 in the assay on Leishmania donovani was 72 µM. Further, the k cat/Km in assay [1] was 2.4 10e4 M-1 s-1; in [4] it was 10.2 10e4 M-1 s-1. For the same molecule, the Reduction turned out to be 1.6% in assay [2] and 6.6% in the assay with Trypanosoma cruzi [3].
As for `CC1=C(CCCNC(=O)OC(C)(C)C)C(=O)c2ccccc2C1=O`, the ED50 in the assay on Leishmania donovani is 29.4 µM. In addition, the k cat/Km is 3.4 10e4 M-1 s-1 in assay [1] and 8.4 10e4 M-1 s-1 in [4].
In turn, `CC1=C(CCC(=O)NCCCN2CCN(C)CC2)C(=O)c2ccccc2C1=O` returned an ED50 with Leishmania donovani of over 30 µM. Also, the k cat/Km in [1] was 2.6 10e4 M-1 s-1; in [4], 3 10e4 M-1 s-1. Further, the Reduction in assay [2] was found to be 0.8%; in the assay on Trypanosoma cruzi [3] it was 1.6%. Moreover, the x fold in [5] worked out at 7.
As a reminder, the Vmax is the rate approached at saturating substrate. The Km is the substrate concentration at which the rate is half of its maximum. On to `CC1=CC(=O)c2c(O)cccc2C1=O`, for which the k cat/Km in assay [1] was 29 10e4 M-1 s-1; in the assay with Trypanosoma cruzi [6], 48 10e4 M-1 s-1. Besides, the results for the Reduction (in [2]; in the assay with Trypanosoma cruzi [3]) were 15.4% and 26.1%, respectively. For the same molecule, the Vmax in the assay with Trypanosoma cruzi [7] came out at 22.9 µM/min/mg. Besides, the Michaelis constant (Km) in the assay with Trypanosoma cruzi [8] came to 40 µM.
For `CC1=C(CCC(=O)NCCCN2CCN(CCCNC(=O)CCC3=C(C)C(=O)c4ccccc4C3=O)CC2)C(=O)c2ccccc2C1=O`, the ED50 in the assay with Leishmania donovani was over 46 µM. Besides, the k cat/Km in assay [9] was 4.4 10e4 M-1 s-1. Further, the x fold in the assay with Trypanosoma cruzi [10] came to 1000 µM.
On to `CC1=C(CCC(=O)O)C(=O)c2ccccc2C1=O`, for which the ED50 in the assay with Leishmania donovani was over 30 µM. The Reduction in assay [11] is 0.5%; in the assay with Trypanosoma cruzi [3], 3%. Further, the figures for the k cat/Km in assay [12] and in assay [4] were 3.2 10e4 M-1 s-1 and 6.6 10e4 M-1 s-1, respectively.
In the assay on Leishmania donovani, `CC1=C(CCCNC(=O)OC(C)(C)C)C(=O)c2c(O)cccc2C1=O` had an ED50 of 10 µM. Also, the k cat/Km in [1] was 3.5 10e4 M-1 s-1; with Trypanosoma cruzi [13] it was 23 10e4 M-1 s-1. The Vmax in the assay with Trypanosoma cruzi [7] stood at 8.24 µM/min/mg. The Km in the assay on Trypanosoma cruzi [8] worked out at 30 µM.
Regarding `CC1=CC(=O)c2ccccc2C1=O`, the Reduction in [2] turned out to be 8.1%; in the assay with Trypanosoma cruzi [3], 12.7%. Moreover, the IA entry in the assay with Trypanosoma brucei [14] is “inactive”. Also, the values for the k cat/Km in assay [9] and in [12] were 1 10e4 M-1 s-1 and 13 10e4 M-1 s-1, respectively. Further, in the assay with Trypanosoma cruzi [8], the Km was 170 µM.
For `CC1=C(CCC(=O)NCCCN2CCN(C)CC2)C(=O)c2c(O)cccc2C1=O`, the k cat/Km in assay [1] is 6.1 10e4 M-1 s-1. Moreover, the values for the Reduction (in [2]; in the assay with Trypanosoma cruzi [3]) were 0.6% and 1.9%, respectively.
Turning to `CC1=C(NCCCN2CCN(CCCN)CC2)C(=O)c2ccccc2C1=O`, the ED50 in the assay on Trypanosoma brucei [15] is over 12.5 µM.
